From ChEMBL document CHEMBL4400550, “Designing Dual Inhibitors of Anaplastic Lymphoma Kinase (ALK) and Bromodomain-4 (BRD4) by Tuning Kinase Selectivity” (J Med Chem, 2019)
Converted amounts (≈) assume the structure as drawn. The source made the active and inactive calls. No cut-off for these calls is given here.

Columns and labels:
[1] = target: T1, Serine/threonine-protein kinase PLK1 (Homo sapiens, UniProt P53350); test: Inhibition of PLK1 (unknown origin) using Ser/Thr 16 as substrate after 60 mins by Z-LYTE activity assay
[2] = target: T2, Bromodomain-containing protein 4 (Homo sapiens, UniProt O60885); test: Binding affinity to BRD4 (unknown origin) by isothermal calorimetry
[3] = target: T2, Bromodomain-containing protein 4
[4] = target: T3, ALK tyrosine kinase receptor (Homo sapiens, UniProt Q9UM73, F1174L); test: Displacement of kinase tracer 236 from human N-terminal GST-tagged ALK F1174L mutant (1058 to 1620 residues) after 60 mins by LanthaScreen Eu--kinase binding assay
Procedure, shortened: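 LanthaScreen Eu binding assay. Mix 5 nM ALK F1174L, 30 nM Kinase Tracer 236 and 2 nM Eu-anti-GST antibody in 50 mM HEPES pH 7.5, 10 mM MgCl2, 1 mM EGTA, 0.01% Brij-35, 1 mM DTT. Compound runs 0.5 nM–100 μM in 1% DMSO. Incubate 60 min at room temperature. Read the 665 nm acceptor/donor emission ratio; fit log(inhibitor) vs ratio with a variable-slope equation.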

[5] = target: T1, Serine/threonine-protein kinase PLK1; test: Inhibition of PLK1 (unknown origin) at 10 nM using Ser/Thr 16 as substrate after 60 mins by Z-LYTE activity assay
Procedure, shortened: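 PLK-1 Z'-LYTE activity assay run externally through the SelectScreen kinase profiling service. Percentage inhibition is measured at 10 nM compound.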

[6] = target: T2, Bromodomain-containing protein 4; test: Inhibition of full-length C-terminal NanoLuc-tagged BRD4 BD1 (unknown origin) expressed in human HEK293 cells after 2 hrs by NanoBRET target engagement assay; assay type: cell-based
[7] = target: T4, ALK tyrosine kinase receptor (Homo sapiens, UniProt Q9UM73); test: Inhibition of full-length C-terminal NanoLuc-tagged ALK (unknown origin) expressed in human HEK293 cells after 2 hrs by NanoBRET target engagement assay; assay type: cell-based
Target sequence in this assay (Q9UM73 whole entry, the tested form may be a part): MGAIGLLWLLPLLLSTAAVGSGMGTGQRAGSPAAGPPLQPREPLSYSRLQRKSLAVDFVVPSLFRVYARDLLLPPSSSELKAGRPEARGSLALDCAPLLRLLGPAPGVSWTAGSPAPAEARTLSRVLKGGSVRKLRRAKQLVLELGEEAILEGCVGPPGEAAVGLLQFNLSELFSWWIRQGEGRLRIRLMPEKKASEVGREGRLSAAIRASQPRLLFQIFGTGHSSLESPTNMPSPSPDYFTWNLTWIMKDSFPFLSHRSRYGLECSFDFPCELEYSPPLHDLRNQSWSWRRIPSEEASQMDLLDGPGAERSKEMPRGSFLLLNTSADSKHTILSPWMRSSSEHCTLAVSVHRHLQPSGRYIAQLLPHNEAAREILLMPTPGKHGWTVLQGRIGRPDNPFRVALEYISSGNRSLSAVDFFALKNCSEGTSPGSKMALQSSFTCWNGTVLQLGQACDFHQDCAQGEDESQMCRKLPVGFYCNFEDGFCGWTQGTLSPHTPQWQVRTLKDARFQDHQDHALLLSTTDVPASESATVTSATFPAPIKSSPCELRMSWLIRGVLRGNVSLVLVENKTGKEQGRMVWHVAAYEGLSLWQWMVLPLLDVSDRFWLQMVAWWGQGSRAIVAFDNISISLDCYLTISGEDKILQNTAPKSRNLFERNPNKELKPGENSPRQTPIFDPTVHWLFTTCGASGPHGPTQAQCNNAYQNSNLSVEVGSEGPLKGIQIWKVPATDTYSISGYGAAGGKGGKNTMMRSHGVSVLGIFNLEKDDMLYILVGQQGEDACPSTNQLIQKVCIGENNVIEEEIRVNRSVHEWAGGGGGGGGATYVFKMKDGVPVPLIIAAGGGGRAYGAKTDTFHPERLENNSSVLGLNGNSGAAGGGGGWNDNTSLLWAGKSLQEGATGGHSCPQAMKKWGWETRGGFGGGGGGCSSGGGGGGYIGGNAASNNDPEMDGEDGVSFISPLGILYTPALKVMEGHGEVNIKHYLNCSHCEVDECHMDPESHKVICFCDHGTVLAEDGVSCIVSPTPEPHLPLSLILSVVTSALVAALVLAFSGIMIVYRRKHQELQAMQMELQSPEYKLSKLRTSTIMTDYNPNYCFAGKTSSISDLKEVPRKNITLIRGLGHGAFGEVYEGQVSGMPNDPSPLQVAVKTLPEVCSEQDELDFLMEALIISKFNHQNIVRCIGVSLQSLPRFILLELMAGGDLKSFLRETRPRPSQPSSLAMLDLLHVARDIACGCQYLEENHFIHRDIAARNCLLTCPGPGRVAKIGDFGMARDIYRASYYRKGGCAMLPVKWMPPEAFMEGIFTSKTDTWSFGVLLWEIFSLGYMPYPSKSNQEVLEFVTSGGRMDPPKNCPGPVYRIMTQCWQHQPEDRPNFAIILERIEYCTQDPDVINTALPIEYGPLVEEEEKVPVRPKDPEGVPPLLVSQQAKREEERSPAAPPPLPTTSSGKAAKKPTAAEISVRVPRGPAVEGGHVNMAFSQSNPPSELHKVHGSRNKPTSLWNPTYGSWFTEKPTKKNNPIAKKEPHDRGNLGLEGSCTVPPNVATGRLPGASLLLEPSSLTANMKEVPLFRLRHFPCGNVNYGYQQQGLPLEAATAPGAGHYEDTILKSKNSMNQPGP

[8] = target: T4, ALK tyrosine kinase receptor; test: Binding affinity to wild type human ALK (1088 to 1409 residues) expressed in mammalian expression system by kinome scan-based assay
Target sequence in this assay (Q9UM73 whole entry, the tested form may be a part): as above

[9] = target: T5, Serine/threonine-protein kinase PLK3 (Homo sapiens, UniProt Q9H4B4); test: Binding affinity to human PLK3 (42 to 334 residues) expressed in mammalian expression system assessed as unbound protein level at 1 uM by kinome scan-based assay
Procedure, shortened: (§1)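 Single-point KINOMEscan (scanEDGE) competition binding at 1 μM compound. Read-out is %Ctrl, with DMSO set as 100%Ctrl; lower values mean stronger binding.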
Target sequence in this assay (Q9H4B4 whole entry, looked up, the tested form may be a part): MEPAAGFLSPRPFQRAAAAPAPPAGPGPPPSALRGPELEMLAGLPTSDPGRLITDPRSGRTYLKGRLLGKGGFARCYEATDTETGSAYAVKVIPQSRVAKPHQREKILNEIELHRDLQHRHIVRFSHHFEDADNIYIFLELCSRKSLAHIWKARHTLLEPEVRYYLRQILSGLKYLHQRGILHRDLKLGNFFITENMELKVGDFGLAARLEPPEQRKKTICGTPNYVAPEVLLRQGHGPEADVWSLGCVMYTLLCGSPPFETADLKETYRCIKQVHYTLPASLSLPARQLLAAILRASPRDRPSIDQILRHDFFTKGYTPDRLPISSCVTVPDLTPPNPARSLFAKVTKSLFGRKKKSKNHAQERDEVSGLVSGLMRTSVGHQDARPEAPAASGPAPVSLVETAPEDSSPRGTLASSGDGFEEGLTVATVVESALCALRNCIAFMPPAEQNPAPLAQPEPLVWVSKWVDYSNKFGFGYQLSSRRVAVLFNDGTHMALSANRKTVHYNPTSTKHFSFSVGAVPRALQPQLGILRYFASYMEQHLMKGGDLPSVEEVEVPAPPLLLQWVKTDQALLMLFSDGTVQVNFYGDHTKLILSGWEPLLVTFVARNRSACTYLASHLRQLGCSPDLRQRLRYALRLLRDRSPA

[10] = target: T4, ALK tyrosine kinase receptor; test: Binding affinity to wild type human ALK (1088 to 1409 residues) expressed in mammalian expression system assessed as unbound protein level at 1 uM by kinome scan-based assay; procedure, shortened: as §1
Target sequence in this assay (Q9UM73 19-1620 limits assumed): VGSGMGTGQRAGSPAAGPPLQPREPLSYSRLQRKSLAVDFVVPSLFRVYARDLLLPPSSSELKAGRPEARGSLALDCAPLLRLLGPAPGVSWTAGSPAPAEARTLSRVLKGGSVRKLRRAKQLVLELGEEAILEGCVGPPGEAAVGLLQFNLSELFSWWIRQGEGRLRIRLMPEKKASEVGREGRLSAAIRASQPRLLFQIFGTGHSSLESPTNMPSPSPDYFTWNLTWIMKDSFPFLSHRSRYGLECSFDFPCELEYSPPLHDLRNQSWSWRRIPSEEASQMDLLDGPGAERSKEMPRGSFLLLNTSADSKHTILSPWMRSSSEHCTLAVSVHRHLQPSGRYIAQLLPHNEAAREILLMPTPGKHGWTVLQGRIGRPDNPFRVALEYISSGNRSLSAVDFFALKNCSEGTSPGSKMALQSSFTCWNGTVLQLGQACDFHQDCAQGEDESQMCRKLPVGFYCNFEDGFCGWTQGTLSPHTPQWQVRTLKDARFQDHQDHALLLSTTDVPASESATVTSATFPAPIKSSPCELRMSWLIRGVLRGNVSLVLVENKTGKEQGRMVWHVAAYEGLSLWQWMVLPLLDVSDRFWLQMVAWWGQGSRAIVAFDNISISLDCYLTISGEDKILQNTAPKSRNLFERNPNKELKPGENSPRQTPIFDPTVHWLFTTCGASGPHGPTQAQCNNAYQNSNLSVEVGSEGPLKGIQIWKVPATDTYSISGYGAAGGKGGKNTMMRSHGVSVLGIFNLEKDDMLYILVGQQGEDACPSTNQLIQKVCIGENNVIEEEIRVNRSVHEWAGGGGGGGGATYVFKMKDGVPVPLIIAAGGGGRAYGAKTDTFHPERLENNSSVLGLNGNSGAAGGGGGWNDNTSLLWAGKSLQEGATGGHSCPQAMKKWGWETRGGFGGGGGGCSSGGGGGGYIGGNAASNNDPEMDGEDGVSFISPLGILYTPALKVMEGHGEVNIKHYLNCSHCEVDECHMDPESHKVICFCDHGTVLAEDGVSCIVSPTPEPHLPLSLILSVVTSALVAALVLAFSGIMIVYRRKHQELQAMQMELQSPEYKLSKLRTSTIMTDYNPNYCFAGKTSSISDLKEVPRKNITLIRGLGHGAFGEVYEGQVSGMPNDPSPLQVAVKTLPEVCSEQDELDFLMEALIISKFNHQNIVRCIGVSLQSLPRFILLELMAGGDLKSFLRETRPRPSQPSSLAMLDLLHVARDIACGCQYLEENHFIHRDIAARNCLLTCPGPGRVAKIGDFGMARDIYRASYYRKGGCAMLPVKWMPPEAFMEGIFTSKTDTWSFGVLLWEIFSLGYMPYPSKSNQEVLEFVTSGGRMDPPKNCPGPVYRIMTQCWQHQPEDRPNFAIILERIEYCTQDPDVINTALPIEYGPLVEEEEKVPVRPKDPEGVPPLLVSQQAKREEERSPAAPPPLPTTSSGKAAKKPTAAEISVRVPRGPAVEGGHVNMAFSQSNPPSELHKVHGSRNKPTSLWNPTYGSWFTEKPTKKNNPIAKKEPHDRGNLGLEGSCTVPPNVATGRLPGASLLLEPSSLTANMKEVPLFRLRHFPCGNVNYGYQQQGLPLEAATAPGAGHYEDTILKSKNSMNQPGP

[11] = target: T3, ALK tyrosine kinase receptor; test: Binding affinity to human ALK F1174L mutant (1088 to 1409 residues) expressed in mammalian expression system by kinome scan-based assay
[12] = tested on: HeLa; test: Induction of cell cycle arrest in human HeLa cells at 4 to 10 uM after 24 hrs by propidium iodide-staining based flow cytometry; assay type: functional
[13] = Lipophilicity, log D of the compound at pH 7.4; assay type: physicochemical; settings: buffer
[14] = target: T5, Serine/threonine-protein kinase PLK3; test: Binding affinity to human PLK3 (42 to 334 residues) expressed in mammalian expression system by kinome scan-based assay
Target sequence in this assay (Q9H4B4 whole entry, the tested form may be a part): as the sequence (Q9H4B4 whole entry, looked up, the tested form may be a part) above

[15] = Permeability of the compound at pH 7.4 by PAMPA; assay type: ADME; settings: read-out: permeability
[16] = target: T6, Insulin receptor (Homo sapiens, UniProt P06213); test: Binding affinity to human INSR (997 to 1318 residues) expressed in mammalian expression system by kinome scan-based assay
[17] = target: T6, Insulin receptor; test: Binding affinity to human INSR (997 to 1318 residues) expressed in mammalian expression system assessed as unbound protein level at 1 uM by kinome scan-based assay; procedure, shortened: as §1
[18] = target: T3, ALK tyrosine kinase receptor; test: Inhibition of ALK F1174L mutant auto-phosphorylation in human Kelly cells after 3 hrs by MSD assay; assay type: cell-based
[19] = organism: Homo sapiens; test: Selectivity ratio of IC50 for PLK1 (unknown origin) to IC50 for human N-terminal GST-tagged ALK F1174L mutant (1058 to 1620 residues)
[20] = Solubility of the compound in phosphate buffer at pH 7.4 b HPLC analysis; assay type: physicochemical
Procedure, shortened: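 Solubility measured by in-house HPLC method from phosphate buffer at pH 7.4.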

[21] = organism: Homo sapiens; test: Selectivity ratio of IC50 for PLK1 in human HeLa cells to IC50 for human N-terminal GST-tagged ALK F1174L mutant (1058 to 1620 residues); assay type: cell-based
[22] = target: T1, Serine/threonine-protein kinase PLK1; test: Binding affinity to human PLK1 (33 to 325 residues) expressed in mammalian expression system assessed as unbound protein level at 1 uM by kinome scan-based assay; procedure, shortened: as §1
[23] = Partition coefficient, log P of the compound; assay type: physicochemical; settings: octanol/water
[24] = target: T1, Serine/threonine-protein kinase PLK1; test: Binding affinity to human PLK1 (33 to 325 residues) expressed in mammalian expression system by kinome scan-based assay

T1 sequence (P53350 whole entry): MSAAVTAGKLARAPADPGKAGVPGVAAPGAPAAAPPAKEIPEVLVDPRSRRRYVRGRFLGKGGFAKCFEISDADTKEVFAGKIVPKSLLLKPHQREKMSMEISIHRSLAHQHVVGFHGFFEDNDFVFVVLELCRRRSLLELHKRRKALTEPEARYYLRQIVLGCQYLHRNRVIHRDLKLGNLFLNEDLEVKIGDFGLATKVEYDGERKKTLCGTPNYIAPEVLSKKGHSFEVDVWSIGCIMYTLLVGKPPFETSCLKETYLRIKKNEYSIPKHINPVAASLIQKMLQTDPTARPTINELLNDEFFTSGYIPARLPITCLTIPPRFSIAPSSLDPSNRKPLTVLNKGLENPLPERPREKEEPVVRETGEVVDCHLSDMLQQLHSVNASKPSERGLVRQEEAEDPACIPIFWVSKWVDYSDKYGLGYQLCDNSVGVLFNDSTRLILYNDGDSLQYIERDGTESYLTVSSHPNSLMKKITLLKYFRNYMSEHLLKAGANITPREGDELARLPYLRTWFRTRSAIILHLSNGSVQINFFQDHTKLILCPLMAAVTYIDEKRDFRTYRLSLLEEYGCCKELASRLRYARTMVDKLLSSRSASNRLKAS
T3 sequence (Q9UM73 19-1620 F1174L limits assumed): as the sequence (Q9UM73 19-1620 limits assumed) above, with F1156L counted along it

| IC50 [1] | Kd [2] | deltaTm [3] | IC50 [4] | Compound | also measured |
| --- | --- | --- | --- | --- | --- |
| 540 nM | 130 nM | 6.2 K | 210 nM | CCOc1cc(C2CCN(C)CC2)ccc1Nc1ncc2c(n1)N(Cc1cccc(Cl)c1)[C@H](CC)C(=O)N2C | – |
| – | – | 8.3 K | 220 nM | CCOc1cc(C2CCN(C)CC2)ccc1Nc1ncc2c(n1)N(Cc1ccc(C)s1)[C@H](CC)C(=O)N2C | – |
| – | – | 5.1 K | 350 nM | CCOc1cc(C2CCN(C)CC2)ccc1Nc1ncc2c(n1)N(Cc1cccc(OC)c1)[C@H](CC)C(=O)N2C | – |
| 290 nM | 54 nM | 4.7 K | 85 nM | CCOc1cc(C2CCN(C)CC2)ccc1Nc1ncc2c(n1)N(Cc1ccccc1)[C@H](CC)C(=O)N2C | IC50 [6]: 540 nM; IC50 [7]: 1640 nM |
| 125 nM | 44 nM | 7.1 K | 17 nM | CCOc1cc(C2CCN(C)CC2)ccc1Nc1ncc2c(n1)N(Cc1cc(C)cs1)[C@H](CC)C(=O)N2C | Kd [8]: 89 nM; Activity [9]: 25%; Activity [10]: 7.1%; Kd [11]: 23 nM; Activity [12]: Active; logD [13]: 4.2; Kd [14]: 160 nM; Papp [15]: 49 ×10⁻⁶ cm/s; Kd [16]: 190 nM; Activity [17]: 25%; IC50 [18]: 1500 nM; Ratio IC50 [19]: 7; solubility [20]: 90 µM (≈ 48.1 µg/mL); Ratio [21]: > 10; Activity [22]: 1%; logP [23]: 6.1; IC50 [6]: 260 nM; Kd [24]: 11 nM; IC50 [7]: 470 nM |
| – | – | 2.9 K | 150 nM | CCOc1cc(C2CCN(C)CC2)ccc1Nc1ncc2c(n1)N(Cc1ccccc1Br)[C@H](CC)C(=O)N2C | – |
| 540 nM | 120 nM | 5 K | 290 nM | CCOc1cc(C2CCN(C)CC2)ccc1Nc1ncc2c(n1)N(Cc1cccc(Br)c1)[C@H](CC)C(=O)N2C | – |
| – | – | 4.6 K | 370 nM | CCOc1cc(C2CCN(C)CC2)ccc1Nc1ncc2c(n1)N(Cc1scnc1C)[C@H](CC)C(=O)N2C | – |
| 68 nM | 63 nM | 5.4 K | 63 nM | CCOc1cc(C2CCN(C)CC2)ccc1Nc1ncc2c(n1)N(Cc1sccc1C)[C@H](CC)C(=O)N2C | IC50 [6]: 310 nM; IC50 [7]: 1020 nM |
| – | – | 5.8 K | 680 nM | CCOc1cc(C2CCN(C)CC2)ccc1Nc1ncc2c(n1)N(Cc1ccc(Br)cc1)[C@H](CC)C(=O)N2C | – |
| 1800 nM | 78 nM | 4.8 K | 370 nM | CCOc1cc(C2CCN(C)CC2)ccc1Nc1ncc2c(n1)N(Cc1cccc(C#N)c1)[C@H](CC)C(=O)N2C | – |

Continued, compound first:

| Compound | IC50 [1] | Kd [2] | deltaTm [3] | IC50 [4] | also measured |
| --- | --- | --- | --- | --- | --- |
| CC[C@@H]1C(=O)N(C)c2cnc(Nc3ccc(C(=O)NC4CCN(C)CC4)cc3OCC(C)C)nc2N1C1CCCC1 | – | 73 nM | 7.2 K | 1700 nM | inhibition [5]: 43% |
| CCOc1cc(C(=O)NC2CCN(C)CC2)ccc1Nc1ncc2c(n1)N(C1CCCC1)CC(=O)N2C | – | – | 0.2 K | 520 nM | inhibition [5]: 32% |
| CCOc1cc(C(=O)NC2CCN(C)CC2)ccc1Nc1ncc2c(n1)N(C1CCCC1)[C@@H](CC)C(=O)N2C | – | – | -0.2 K | 3400 nM | inhibition [5]: 19% |
| CCOc1cc(C(=O)NC2CCN(C)CC2)ccc1Nc1ncc2c(n1)N(Cc1ccccc1)[C@H](CC)C(=O)N2C | 84 nM | 69 nM | 4.1 K | 440 nM | – |
| CCOc1cc(C(=O)NC2CCN(C)CC2)ccc1Nc1ncc2c(n1)N(C1CCCC1)[C@H](CC)C(=O)N2C | 12 nM | 81 nM | 6 K | 380 nM | – |
| CCOc1cc(C(=O)NC2CCN(C)CC2)ccc1Nc1ncc2c(n1)N(Cc1cccc(Br)c1)[C@H](CC)C(=O)N2C | 110 nM | 73 nM | 6.7 K | 490 nM | – |
| CC[C@@H]1C(=O)N(C)c2cnc(Nc3ccc(C4CCN(C)CC4)cc3OC)nc2N1C1CCCC1 | 9.9 nM | 80 nM | 5.4 K | 290 nM | – |
